Laboratory results from ChEMBL document CHEMBL1641498, “Synthesis and structure-activity relationships of novel benzoxaboroles as a new class of antimalarial agents” (Bioorg Med Chem Lett, 2011).
Converted amounts (≈) assume the structure as drawn.

How the values were obtained:
[1] = tested on: Plasmodium falciparum; test: Antimalarial activity against Plasmodium falciparum W2 infected in human erythrocytes assessed as reduction of parasitemia after 48 hrs by flow cytometry; assay type: functional, organism-based; settings: W2, 48 h
How it was run: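 Erythrocytic-stage W2 parasites cultured in human erythrocytes in RPMI-1640 with 10% human serum or 0.5% Albumax; sorbitol-synchronized to ring stage. Serial dilutions from 10 mM stocks; 2% hematocrit, 1% parasitemia, 3% O2/5% CO2/N2, 48 h.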

[2] = tested on: Jurkat; test: Cytotoxicity against human Jurkat cells after 72 hrs by MTT assay; assay type: cell-based
How it was run: (§1)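 Each cell line exposed to compounds over a 12-point concentration curve in triplicate for 72 h; viability read by MTT, IC50 determined.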

[3] = Solubility of the compound in water at pH 7; assay type: physicochemical
[4] = tested on: HeLa; test: Cytotoxicity against human HeLa cells after 72 hrs by MTT assay; assay type: cell-based; how it was run: as §1

IC50 [1] [µM]	Compound	other results
2.89	O=C(O)CCc1ccc2c(c1)COB2O	–
> 5	CN(CC(=O)O)c1cccc2c1B(O)OC2	–
0.46	O=C(CCc1cccc2c1B(O)OC2)NS(=O)(=O)C1CC1	–
> 5	CC(C)(Cc1cccc2c1B(O)OC2)C(=O)O	–
> 5	CN(C)C(=O)CCc1cccc2c1B(O)OC2	–
0.16	OB1OCc2cccc(CCc3nn[nH]n3)c21	–
0.46	O=C(O)COc1cccc2c1B(O)OC2	–
0.52	NCCCc1cccc2c1B(O)OC2	–
> 5	O=C(O)CCc1cccc2c1COB2O	–
2.72	CC(=O)CCc1cccc2c1B(O)OC2	–
> 5	O=C(O)CCc1cccc2c1B(O)OCC2	–
0.026	O=C(O)CCc1cccc2c1B(O)OC2	IC50 [2]: 60.5 µM; solubility [3]: 0.75 mg/mL (≈ 3.64 mM); IC50 [4]: > 100 µM
0.62	O=C(O)CCCc1cccc2c1B(O)OC2	–
2.01	O=C(O)CCCCc1cccc2c1B(O)OC2	–
1.3	NC(=O)CCc1cccc2c1B(O)OC2	–
0.95	O=C(O)CNc1cccc2c1B(O)OC2	–
0.12	O=C(O)CCc1ccc2c(c1)B(O)OC2	–
1.02	N#CCCc1cccc2c1B(O)OC2	–
0.32	COC(=O)CCc1cccc2c1B(O)OC2	–
> 5	CC1(C)OB(O)c2c(CCC(=O)O)cccc21	–
